In the library only some 3% were active in any assay of this set; here they are far more common.
5HT1a ag: agonists of human 5-HT1a serotonin receptor; CHO 5-HT1a Ga15 NFAT-bla reporter, FRET ratio; 0% basal, 100% maximal reference agonist; activation, % at 10 µM; P08908; 0.56% of 65,000 active;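 active means activation above the screen-wide mean activation plus 3 SD, cut at about 19% in these data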;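 further: 0% = DMSO wells and 100% = 5-CT at EC100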
S1P3 ag: S1P3 (human) receptor agonism; 0.1% of 60,000 active; activation, % at 4.5 µM; Q99500; S1P3 NFAT-BLA reporter cells, FRET ratio; relative to 1 µM S1P, basal subtracted;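 active means activation above the screen-wide mean plus 3 SD, cut at about 4.5% in these data, passing the limit was not always enough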
Target sequence (Q99500 whole entry, looked up): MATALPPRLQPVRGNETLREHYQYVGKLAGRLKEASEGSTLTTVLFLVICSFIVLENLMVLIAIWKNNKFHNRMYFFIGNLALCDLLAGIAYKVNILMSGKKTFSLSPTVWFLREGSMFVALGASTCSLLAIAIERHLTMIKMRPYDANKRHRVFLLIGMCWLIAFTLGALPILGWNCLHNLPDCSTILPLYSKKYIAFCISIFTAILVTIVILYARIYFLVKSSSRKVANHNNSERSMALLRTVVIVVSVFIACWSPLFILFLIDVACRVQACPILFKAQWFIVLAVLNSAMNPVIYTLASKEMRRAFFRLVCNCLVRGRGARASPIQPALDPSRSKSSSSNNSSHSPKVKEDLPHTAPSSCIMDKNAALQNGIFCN
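Assay system: stable CHO line with human S1P3, Gα16, NFAT-BLA reporter; Detection: FRET β-lactamase substrate fluorescence, excitation 405 nm, 460/535 nm emission ratio, background-subtracted; Read-out: percent activation versus median 1 µM S1P response, basal-subtracted, per plate; Incubation: cells plated overnight, compound 4 h 37 °C, substrate 2 h RT.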
5HT1E ag: agonists of human 5-HT1E serotonin receptor; P28566; CHO 5-HT1E Ga15 NFAT-bla reporter, FRET; 0% DMSO wells, 100% control agonist wells; activation, % at 6 µM; 0.69% of 65,000 active; AID 574;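 active means activation above a set limit, the screen-wide mean activation plus 3 SD, cut at about 8.5% in these data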;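 further: 100% = positive control agonist at 1 µM giving full maximal response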
5-HT1A blocker: blocks the human serotonin 5-HT1a receptor; P08908; CHO 5-HT1a Ga15 NFAT-bla reporter, antagonist mode; inhibition, % at 10 µM; 0.68% of 62,000 active; AID 612;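 active means inhibition above the mean of all tested compounds plus 3 SD, cut at about 43% in these data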;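 further: receptor stimulated by 5-CT agonist at 100 nM near EC80; beta-lactamase reporter measured by ratiometric fluorescence of a cleavable substrate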
S1P1 ag-PAM: agonists and agonism potentiators of human S1P1 receptor. P21453. S1P1 CRE-bla cells, forskolin, beta-lactamase FRET, potentiator mode; S1P1 agonist co-added at EC20, 2 nM; 100% = saturating reference agonist, 0% = basal. activation, % at 9.5 µM. 0.57% of 56,000 active;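 active means activation above a cutoff set at the mean activation of all tested compounds plus 3 SD, cut at about 54% in these data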;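 further: forskolin at 4 µM as EC80 and the EC20 agonist is SEW2871; 100% = SEW2871 at its EC100 plus forskolin at EC80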
5HT1E antag: blocks the human 5-HT1E serotonin receptor | P28566 | 0.99% of 65,000 active | CHO 5-HT1E Ga15 NFAT-bla reporter, FRET, antagonist | AID 571 | inhibition, % at 6 µM;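 active means inhibition above a set limit, the mean inhibition across every tested compound plus 3 SD, cut at about 29% in these data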;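 further: signal is the 460 over 535 nm emission ratio of beta-lactamase substrate; 0% = agonist plus DMSO wells and 100% = wells without agonist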
* = called active by the depositor.

COc1cccc(-c2cc(C(=O)Nc3cnn(Cc4ccccc4C)c3)no2)c1 was read as 5HT1a ag -2.1, S1P3 ag -1.0, 5HT1E ag 0.4, 5-HT1A blocker 0.8, S1P1 ag-PAM -2.8 and 5HT1E antag 2.8.
For Cc1csc(NC(=O)C(Cc2ccccc2)n2cccc2)n1 (stereo not given) the results were 5HT1a ag -1.5, S1P3 ag 0.1, 5HT1E ag -0.8, 5-HT1A blocker 7.8, S1P1 ag-PAM 81.2* and 5HT1E antag 3.0.
CCOC(=O)Cc1csc(NC(=O)c2ccc(Br)s2)n1 was read as 5HT1a ag -1.8, S1P3 ag -1.2, 5HT1E ag -1.9, 5-HT1A blocker 17.5, S1P1 ag-PAM 65.5* and 5HT1E antag 12.2.
Screening COC(=O)Cc1c[nH]c2ccc(OCC(O)CNC(C)C)cc12 (stereo not given) returned 5HT1a ag -1.8, S1P3 ag -1.4, 5HT1E ag -1.5, 5-HT1A blocker 0.2, S1P1 ag-PAM -9.2 and 5HT1E antag 4.4.
For CCCn1c(=N)n(CC(O)COc2cccc(C)c2)c2ccccc21 (stereo not given) the results were 5HT1a ag -2.0, S1P3 ag -0.9, 5HT1E ag -0.3, 5-HT1A blocker 37.2, S1P1 ag-PAM -21.3 and 5HT1E antag -9.3.
Screening COc1ccc(OCc2nnc(SC3CCOC3=O)n2-c2ccccc2)cc1 (stereo not given) returned 5HT1a ag -1.8, S1P3 ag -0.9, 5HT1E ag 0.0, 5-HT1A blocker -17.6, S1P1 ag-PAM -4.5 and 5HT1E antag 2.2.
`C(=C\c1ccccc1)/CSc1nnc(-c2ccccn2)n1Cc1ccco1` gave 5HT1a ag 0.8, S1P3 ag -0.6, 5HT1E ag -0.6, 5-HT1A blocker 52.0*, S1P1 ag-PAM 42.6 and 5HT1E antag 20.4.
Screening C=C(C)C(C)(C#CCN1CCCC1)OC(C)=O (stereo not given) returned 5HT1a ag -0.8, S1P3 ag -1.1, 5HT1E ag 0.6, 5-HT1A blocker 0.7, S1P1 ag-PAM -4.1 and 5HT1E antag 0.4.
O=C(O)CC1C(=O)NCCN1Cc1ccc(F)c(F)c1 (stereo not given) was read as 5HT1a ag -5.2, S1P3 ag 0.1, 5HT1E ag 22.3*, 5-HT1A blocker -12.7, S1P1 ag-PAM 4.2 and 5HT1E antag -4.0.
For C=CS(=O)(=O)c1ccc(Oc2ccc(S(=O)(=O)C=C)cc2)cc1 the results were 5HT1a ag -4.0, S1P3 ag -0.6, 5HT1E ag -0.6, 5-HT1A blocker 105.6*, S1P1 ag-PAM 124.5* and 5HT1E antag 102.8*.
Cc1cc(NC(=O)C2CC2)ncc1NC(=O)C12CC3CC(CC(C3)C1)C2 was read as 5HT1a ag -1.1, 5HT1E ag -0.1, 5-HT1A blocker 3.0 and 5HT1E antag 5.7.
COc1cccc(-c2cc(C(=O)N3CCN(C(c4ccccc4)c4ccccc4)CC3)no2)c1 was read as 5HT1a ag -1.0, S1P3 ag -2.4, 5HT1E ag 3.0, 5-HT1A blocker 51.8*, S1P1 ag-PAM 7.7 and 5HT1E antag -13.6.
`COc1ccc(NC(=O)CSc2nnc(CNc3ccc(F)cc3)o2)c(OC)c1` gave 5HT1a ag -1.5, S1P3 ag 0.8, 5HT1E ag 0.0, 5-HT1A blocker 1.9, S1P1 ag-PAM -4.5 and 5HT1E antag -3.9.
Screening CC(=O)c1cc2c(cc1NC(=O)c1cc(C)nn1-c1ccccc1)OCO2 returned 5HT1a ag 24.4*, S1P3 ag -1.0, 5HT1E ag 0.7, 5-HT1A blocker 16.7, S1P1 ag-PAM -6.3 and 5HT1E antag 9.2.
Screening CCOC(=O)N1CCC(NC(=O)c2cc3c(-c4ccccc4F)nn(C)c3s2)CC1 returned 5HT1a ag 0.6, S1P3 ag -0.7, 5HT1E ag 1.1, 5-HT1A blocker 6.6, S1P1 ag-PAM -15.8 and 5HT1E antag -0.1.
Screening C=CCSc1nc(N)c(C#N)c(-c2ccccc2)c1C#N returned 5HT1a ag -1.1, S1P3 ag -1.6, 5HT1E ag -1.0, 5-HT1A blocker 7.2, S1P1 ag-PAM -16.4 and 5HT1E antag 40.7*.

Compound activity: PubChem BioAssay, The Scripps Research Institute Molecular Screening Center
